# GC-B act – human GC-B receptor activators, primary screen, HEK293 GC-B cells, cGMP TR-FRET, EC30 CNP | activation, % at 10 µM | 0% at EC30 CNP, 100% saturating CNP | Atrial natriuretic peptide receptor 2 (Homo sapiens), P20594 | actives 0.11% (n = 370,000);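 active means activation at 10 µM reaching about 35% in either raw or pattern-adjusted values, limit read from the data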
# NSD2 inh – NSD2 histone methyltransferase inhibitors, primary screen, biochemical, AlphaScreen, single concentration, set 2; Histone-lysine N-methyltransferase NSD2 (Homo sapiens), O96028; NSD2 peptide methylation, 120 min; inhibition, % at 12.5 µM; actives 0.54% (n = 310,000); AID 743445, 2014; in the data active means inhibition above about 50%
# GC-A act – GC-A stimulated cGMP production enhancers – HEK293 GC-A cells, cGMP TR-FRET, EC30 ANP, primary screen; activation, % at 10 µM; AID 1671463, 2021; 0% at EC30 ANP, 100% saturating ANP; actives 0.14% (n = 370,000); in the data active means activation above about 40%
# FN deposit inh – inhibitors of fibronectin matrix deposition, primary screen, AH1F cells, Alexa488-fibronectin fluorescence, plate reader | AH1F fibroblasts, overnight | inhibition, % at 12.6 µM | actives 0.086% (n = 350,000) | AID 743247, 2014;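 active means mean inhibition across replicates of 30% or more, regardless of how many single replicates reach that level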;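 further: positive control wells lacked labelled fibronectin entirely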
#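 Assay system: AH1F fibroblasts assembling fluorescent fibronectin matrix; Amount: 10000 AH1F cells per well; Buffer or medium: DMEM, 2% serum; Probe or stimulus: Alexa488-fibronectin, 24 nM final in well; Doses: single compound dose, delivered by pin transfer; Incubation: 1 h adhesion, overnight exposure; Measured by: fluorescence 485/525 nm; Read-out: fibronectin deposition inhibition.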
# CaV13 ICDI inh – Primary screen for inhibitors of IQ motif and Ca2+-dependent inactivation inhibitor domain binding in CACNA1D, Förster resonance energy transfer in living cells, …. HEK cells, CFP/YFP FRET ICDI-IQ, plate reader, 10 min; percent FRET-ratio fall versus neutral wells. inhibition, % at 12.3 µM. actives 0.098% (n = 340,000);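 active means mean replicate inhibition of at least 30% and at least 1% of replicates passing that level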;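 further: 0% = median of the neutral control wells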
# CASP6 VEID inh – human caspase-6 inhibitors, primary screen, biochemical, VEID-R110 fluorescence, single point, set 2; P55212; purified caspase-6, Z-VEID-R110 cleavage fluorescence; inhibition, % at 12.5 µM; actives 0.53% (n = 350,000);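 active means mean inhibition across replicates at least about 35%, with every replicate also reaching that limit, limit read from the data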;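 further: 0% = median of neutral control wells and 100% = no fluorescence left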
# * marks the source's active call; other numbers are inactive results; · = no result given; + = active, no number. Most compounds without a hit are left out; they make up all but 0.99% or so of the library.
SMILES,GC-B act,NSD2 inh,GC-A act,FN deposit inh,CaV13 ICDI inh,CASP6 VEID inh
CCOc1ccccc1-n1c(SCC(=O)Nc2nccs2)nnc1-c1ccoc1C,-14.5,-3.7,-23.6,-3.7,-4.7,0.2
CN(C(=O)Nc1ccccc1)C1CCS(=O)(=O)C1 (stereo unspecified),3.5,-1.2,-0.7,·,-3.3,·
Cc1nnc(-c2ccc(N3CCOCC3)c([N+](=O)[O-])c2)o1,·,0.7,·,·,·,·
O=C1CC(=O)Nc2cc(S(=O)(=O)Nc3cccc(C(F)(F)F)c3)ccc2N1,5.5,8.5,1.9,-0.6,-2.6,1.8
CN(C)/C=C/C(=O)c1c(F)cccc1F,2.8,-0.8,-0.5,1.1,93.9*,2.2
CN1CCCCC(NC(=O)COCc2ccccc2)C1=O (stereo unspecified),-0.3,·,-1.3,0.5,-1.4,37.8*
COc1ccc(OC)c2c1C(=O)C(Cl)=C(Cl)C2=O,21.7,-0.7,43.2*,60.5*,-1.0,8.8
Cc1cccn2c(=O)c3cc(C#N)c(=NC(=O)c4cccs4)n(CC(C)C)c3nc12,3.4,2.4,4.2,-0.8,+,-0.5
S=C(c1ccc(-c2cccc(Cl)c2)o1)N1CCOCC1,35.3*,5.9,28.7,·,-9.3,4.3
C[C@H](O)C#Cc1ccc2c(c1)O[C@H](CN(C)C(=O)CN(C)C)[C@@H](C)CN([C@@H](C)CO)S2(=O)=O,·,·,·,·,·,-1.4
COCC(=O)Nc1ccc2c(c1)C(=O)N(C)[C@@H]1CC[C@@H](CC(=O)NCc3ccccc3Cl)O[C@H]1CO2,·,·,·,37.9*,·,·
CCOC(=O)CN1CCC(c2cc(-c3ccc(Cl)cc3)n[nH]2)CC1,-5.0,1.8,62.0*,-7.0,-8.1,0.9
C[C@H]1CN([C@@H](C)CO)C(=O)c2cc(NC(=O)Cn3cnnn3)ccc2O[C@H]1CN(C)C(=O)Nc1ccc(C(F)(F)F)cc1,·,·,·,·,·,0.7
COc1ccc(C(=O)OCC(=O)c2ccc[nH]2)c(OC)c1,1.8,-1.1,1.0,-9.4,-9.6,43.1*
CCCN(C)C[C@H]1OCCCC[C@@H](C)Oc2ccc(NC(=O)Nc3ccccc3)cc2C(=O)N([C@H](C)CO)C[C@@H]1C,·,·,·,3.4,·,2.9
CCCCCCn1c(N2CCCC2)nc2c1c(=O)[nH]c(=O)n2C,-4.0,-1.7,-7.6,15.4,-2.3,1.0
Cc1cccn2c(=O)c3cc(C#N)c(=NC(=O)c4ccccc4)n(Cc4ccco4)c3nc12,-5.8,-0.5,3.8,-4.3,1.3,13.2
CC(C)CNC(=O)c1coc(=O)c(Br)c1,4.7,-0.9,3.0,+,-4.3,·
COc1cc(-c2cc(NC(C)=O)c3ncc(-c4ccc(C(C)=O)cc4)n3c2)cc(OC)c1OC,46.2*,-1.2,46.5*,1.2,-5.1,0.5
C=CCn1c(N)c(C(=O)NCCC2=CCCCC2)sc1=S,37.6*,1.1,31.4,·,-8.8,-1.1
COc1cc(/C=N/NC(=O)c2ccncc2)c([N+](=O)[O-])cc1OC,-0.9,3.0,4.8,2.3,-4.6,1.5
COc1ccc(NC(=O)N(C)C[C@@H]2OCc3ccccc3-c3ccccc3C(=O)N([C@@H](C)CO)C[C@H]2C)cc1,·,·,·,5.4,·,-2.0
COC(=O)c1cc(=O)n(Cc2ccc3c(c2)OCO3)c(=Nc2ccc(F)c(Cl)c2)s1,-0.2,·,0.6,-7.6,37.5*,1.8
CC(C)CN(C(=O)COC(=O)/C=C/c1ccccc1)C1CCS(=O)(=O)C1 (stereo unspecified),0.8,1.8,1.9,-1.8,-4.8,39.0*
C/C(CC(=O)NCCCN1CCOCC1)=N\NC(=O)COc1ccc(C)cc1,-1.9,-1.4,-0.8,-3.9,-3.9,-21.4
SMILES,GC-B act,NSD2 inh,GC-A act,FN deposit inh,CaV13 ICDI inh,CASP6 VEID inh
O=C1C=C(O)c2c(O)cc(O)c(O)c2C1=O,-8.7,·,-12.2,·,·,70.7*
COCC(=O)N1C[C@H](C)[C@H](OC)CN(C)C(=O)c2cc(NS(C)(=O)=O)ccc2OC[C@@H]1C,·,·,·,6.3,·,0.7
Cc1ccc(Nc2nnc(SC3CCOC3=O)s2)cc1 (stereo unspecified),5.8,-1.3,15.3,-2.2,-5.4,·
COc1ccc(S(=O)(=O)Nc2ccc3c(c2)CC(=O)N([C@H](C)CO)C[C@H](C)[C@@H](CN(C)S(=O)(=O)c2c(C)noc2C)O3)cc1,·,·,·,0.7,·,0.4
COc1ccc(-n2cccc2/C=C2/NC(=O)N(c3cccc(Cl)c3)C2=O)cc1,-6.5,0.2,-4.0,-7.9,-20.7,2.5
O=C1CC(SC(=S)C2CCCC2=O)C(=O)N1 (stereo unspecified),0.0,33.6,2.5,·,-5.6,49.2*
O=C(CSc1nc(O)c(Cc2ccccc2)c(=O)[nH]1)Nc1nnc(SCc2ccccc2)s1,4.1,31.5,-0.2,-6.2,-22.7,51.5*
COc1ccc(C2c3[nH]c4ccccc4c3CCN2C(=O)c2cc3ncccn3n2)c(F)c1 (stereo unspecified),37.1*,0.0,38.3,1.5,-2.5,-2.5
NS(=O)(=O)c1ccc(N/N=C/c2ccccc2Br)cc1,-25.7,2.6,-59.9,-4.9,3.6,0.7
O=C1OC(c2ccc(Cl)cc2)=N/C1=C\C=C\c1ccco1,-3.5,0.3,7.1,3.6,-18.8,64.1*
C[C@@H]1CN([C@@H](C)CO)S(=O)(=O)c2ccc(Br)cc2O[C@H]1CN(C)C(=O)C1CC1,·,·,·,·,·,0.9
CO[C@H]1CN(C)C(=O)c2cc(NS(=O)(=O)c3cn(C)cn3)ccc2OC[C@H](C)N(CC2CC2)C[C@H]1C,·,·,·,1.2,·,-1.4
C[C@@H]1CCCCO[C@H](CN(C)Cc2ccc3c(c2)OCO3)[C@@H](C)CN([C@@H](C)CO)C(=O)c2cc(NS(=O)(=O)c3ccccc3)ccc2O1,·,·,·,-5.4,·,35.5*
COc1ccccc1-c1ccc2c(c1)O[C@@H](CN(C)C(=O)c1ccccc1)[C@@H](C)CN([C@H](C)CO)S2(=O)=O,·,·,·,·,·,0.6
CCN1CCN(C(=O)c2cccc(S(=O)(=O)Nc3c(C)n(C)n(-c4ccccc4)c3=O)c2)CC1,·,0.7,·,·,·,·
COc1ccc(C2NCCc3cc(OC)c(OC)cc32)cc1OC (stereo unspecified),6.6,-0.8,0.2,+,-5.3,·
O=C(NCC[C@H]1CC[C@H](NC(=O)C2CCCC2)[C@@H](CO)O1)c1ccc(F)cc1,·,·,·,·,·,1.8
CCOc1cc(/C=C2\C(=N)N3N=C(S(=O)(=O)CC)SC3=NC2=O)ccc1OC(=O)c1ccco1,2.6,28.9,-4.3,-10.3,-16.9,11.0
